Non-standard residues stand in square brackets, D forms with d. Residues, ends and D or L forms follow the SMILES beside them.
Test system: HEK-293T
Test: Multiplex assay against HEK293T
Format: toxicity, cell-based
Settings: human
Method in brief: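 Per cents of healthy-nucleus cells form the tubulin, mitochondrial-mass and membrane-permeability phenotype values. Live cells were stained at seeding with Hoechst33342, BioTracker Green Microtubule Cytoskeleton Dye, MitoTracker Red and Annexin V Alexa Fluor 680. After compound addition they were imaged on a CQ1 microscope at 37°C and 5% CO2, and CellPathfinder machine-learning gating split them into Hoechst high-intensity objects or normal cells, normal cells into healthy, pyknosed or fragmented nuclei, and pyknosed cells into mitotic or apoptotic.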

[1] = 12 h, 1 µM, compound concentration 1 uM, replicate 1
[2] = 12 h, 1 µM, compound concentration 1 uM, replicate 2
[3] = 12 h, 10 µM, compound concentration 10 uM, replicate 1
[4] = 12 h, 10 µM, compound concentration 10 uM, replicate 2
[5] = 24 h, 1 µM, compound concentration 1 uM, replicate 1
[6] = 24 h, 1 µM, compound concentration 1 uM, replicate 2
[7] = 24 h, 10 µM, compound concentration 10 uM, replicate 1
[8] = 24 h, 10 µM, compound concentration 10 uM, replicate 2
[9] = 48 h, 1 µM, compound concentration 1 uM, replicate 1
[10] = 48 h, 1 µM, compound concentration 1 uM, replicate 2
[11] = 48 h, 10 µM, compound concentration 10 uM, replicate 1
[12] = 48 h, 10 µM, compound concentration 10 uM, replicate 2

Structure (SMILES): CC(C)C[C@@H]1NC(=O)[C@@H](C(C)C)NC(=O)[C@@H]2CCCN2C(=O)[C@@H](CC(=O)O)NC(=O)[C@@H](Cc2c[nH]c3ccccc23)NC1=O [BQ-123] (cyclo(L[dW][dD]P[dV]))
- Population Apoptotic (%) [1]: 46%
- Population Fragmented Nuclei (%) [1]: 7%
- Population Healthy Nuclei (%) [1]: 80%
- Population Hoechst High Intensity Objects (%) [1]: 4%
- Population Membrane Permeable-Phenotype (%) [1]: 0%
- Population Mitochondria Different-Phenotype (%) [1]: 39%
- Population Mitotic Cells (%) [1]: 53%
- Population Normal (%) [1]: 95%
- Population Pyknosed Nuclei (%) [1]: 11%
- Population Tubulin-Different-Phenotype (%) [1]: 32%
- Total Cell Count [1]: 376
- Population Fragmented Nuclei (%) [2]: 5%
- Population Healthy Nuclei (%) [2]: 82%
- Population Hoechst High Intensity Objects (%) [2]: 7%
- Population Mitochondria Different-Phenotype (%) [2]: 59%
- Population Normal (%) [2]: 92%
- Population Tubulin-Different-Phenotype (%) [2]: 19%
- Total Cell Count [2]: 392
- Population Apoptotic (%) [3]: 30%
- Population Fragmented Nuclei (%) [3]: 7%
- Population Healthy Nuclei (%) [3]: 78%
- Population Hoechst High Intensity Objects (%) [3]: 7%
- Population Membrane Permeable-Phenotype (%) [3]: 0%
- Population Mitochondria Different-Phenotype (%) [3]: 48%
- Population Mitotic Cells (%) [3]: 69%
- Population Normal (%) [3]: 92%
- Population Pyknosed Nuclei (%) [3]: 14%
- Population Tubulin-Different-Phenotype (%) [3]: 31%
- Total Cell Count [3]: 387
- Population Apoptotic (%) [4]: 71%
- Population Fragmented Nuclei (%) [4]: 5%
- Population Hoechst High Intensity Objects (%) [4]: 11%
- Population Mitochondria Different-Phenotype (%) [4]: 65%
- Population Mitotic Cells (%) [4]: 28%
- Population Normal (%) [4]: 88%
- Population Pyknosed Nuclei (%) [4]: 16%
- Population Tubulin-Different-Phenotype (%) [4]: 22%
- Total Cell Count [4]: 265
- Population Apoptotic (%) [5]: 26%
- Population Fragmented Nuclei (%) [5]: 10%
- Population Healthy Nuclei (%) [5]: 79%
- Population Hoechst High Intensity Objects (%) [5]: 3%
- Population Membrane Permeable-Phenotype (%) [5]: 0%
- Population Mitochondria Different-Phenotype (%) [5]: 27%
- Population Mitotic Cells (%) [5]: 73%
- Population Normal (%) [5]: 96%
- Population Pyknosed Nuclei (%) [5]: 9%
- Population Tubulin-Different-Phenotype (%) [5]: 21%
- Total Cell Count [5]: 497
- Population Apoptotic (%) [6]: 40%
- Population Fragmented Nuclei (%) [6]: 7%
- Population Healthy Nuclei (%) [6]: 82%
- Population Hoechst High Intensity Objects (%) [6]: 5%
- Population Mitochondria Different-Phenotype (%) [6]: 35%
- Population Mitotic Cells (%) [6]: 59%
- Population Normal (%) [6]: 94%
- Population Tubulin-Different-Phenotype (%) [6]: 14%
- Total Cell Count [6]: 538
- Population Apoptotic (%) [7]: 25%
- Population Fragmented Nuclei (%) [7]: 11%
- Population Healthy Nuclei (%) [7]: 77%
- Population Hoechst High Intensity Objects (%) [7]: 6%
- Population Membrane Permeable-Phenotype (%) [7]: 0%
- Population Mitochondria Different-Phenotype (%) [7]: 31%
- Population Mitotic Cells (%) [7]: 75%
- Population Normal (%) [7]: 93%
- Population Pyknosed Nuclei (%) [7]: 11%
- Population Tubulin-Different-Phenotype (%) [7]: 24%
- Total Cell Count [7]: 511
- Population Apoptotic (%) [8]: 57%
- Population Fragmented Nuclei (%) [8]: 8%
- Population Healthy Nuclei (%) [8]: 78%
- Population Hoechst High Intensity Objects (%) [8]: 7%
- Population Mitochondria Different-Phenotype (%) [8]: 50%
- Population Mitotic Cells (%) [8]: 42%
- Population Normal (%) [8]: 92%
- Population Pyknosed Nuclei (%) [8]: 12%
- Population Tubulin-Different-Phenotype (%) [8]: 18%
- Total Cell Count [8]: 302
- Population Apoptotic (%) [9]: 21%
- Population Fragmented Nuclei (%) [9]: 11%
- Population Healthy Nuclei (%) [9]: 79%
- Population Hoechst High Intensity Objects (%) [9]: 3%
- Population Membrane Permeable-Phenotype (%) [9]: 0%
- Population Mitochondria Different-Phenotype (%) [9]: 22%
- Population Mitotic Cells (%) [9]: 78%
- Population Normal (%) [9]: 96%
- Population Pyknosed Nuclei (%) [9]: 9%
- Population Tubulin-Different-Phenotype (%) [9]: 15%
- Total Cell Count [9]: 719
- Population Apoptotic (%) [10]: 24%
- Population Healthy Nuclei (%) [10]: 81%
- Population Hoechst High Intensity Objects (%) [10]: 5%
- Population Membrane Permeable-Phenotype (%) [10]: 1%
- Population Mitochondria Different-Phenotype (%) [10]: 18%
- Population Mitotic Cells (%) [10]: 75%
- Population Normal (%) [10]: 94%
- Population Pyknosed Nuclei (%) [10]: 7%
- Population Tubulin-Different-Phenotype (%) [10]: 10%
- Total Cell Count [10]: 777
- Population Apoptotic (%) [11]: 25%
- Population Fragmented Nuclei (%) [11]: 16%
- Population Healthy Nuclei (%) [11]: 77%
- Population Hoechst High Intensity Objects (%) [11]: 3%
- Population Membrane Permeable-Phenotype (%) [11]: 1%
- Population Mitochondria Different-Phenotype (%) [11]: 21%
- Population Mitotic Cells (%) [11]: 75%
- Population Normal (%) [11]: 96%
- Population Pyknosed Nuclei (%) [11]: 6%
- Population Tubulin-Different-Phenotype (%) [11]: 15%
- Total Cell Count [11]: 756
- Population Apoptotic (%) [12]: 40%
- Population Fragmented Nuclei (%) [12]: 11%
- Population Healthy Nuclei (%) [12]: 80%
- Population Membrane Permeable-Phenotype (%) [12]: 0%
- Population Mitochondria Different-Phenotype (%) [12]: 29%
- Population Mitotic Cells (%) [12]: 59%
- Population Pyknosed Nuclei (%) [12]: 8%
- Population Tubulin-Different-Phenotype (%) [12]: 16%
- Total Cell Count [12]: 477

Source: ChEMBL document CHEMBL5058577, “EUbOPEN Chemogenomics Library 2 (Multiplex)” (2022)
